Each structure is given as a SMILES string. Values after ≈ are worked out from the molar mass of the structure shown. Where a SMILES comes first, the peptide text is derived from it.

The source of these data is ChEMBL document CHEMBL1125636, “L-687,908, a potent hydroxyethylene-containing HIV protease inhibitor” (J Med Chem, 1991).

For assay [1], the target named is Human immunodeficiency virus type 1 protease (Human immunodeficiency virus 1, UniProt Q72874). As to the kind of experiment: Inhibition of HIV-1 protease. In kind it is functional. A digest of the protocol: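 HIV-1 protease peptide hydrolysis: octapeptide substrate H2N-ValSerGlnAsn(β-naphthyl-Ala)ProIle-Val-OH at 430 μM (Km = 160 μM), enzyme at 0.030 nM; cleavage quantitated by HPLC; IC50 from this readout.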

The subject of the next assay is H9. Nature of the assay: Minimum inhibitory concentration required to prevent HIV infection was determined in H9 human T-lymphoid cell culture. The class given is functional. A digest of the protocol:
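H9 human T-lymphoid cells were infected with HIV-1 IIIb at a multiplicity of infection of 1.0%, with no compound present. Compound was added 1 day after infection, predissolved in DMSO and serially diluted in RPMI-1640 with 10% FBS. Medium with fresh compound was replaced every 2–3 days. Cells were harvested at 14 days and scored by immunofluorescence with anti-HIV-1 human serum. MIC was the lowest concentration totally preventing spread beyond the initially infected cells.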

Assay [2] deals with T1, Renin (Rattus norvegicus, UniProt P08424).
T1 sequence (P08424 whole entry): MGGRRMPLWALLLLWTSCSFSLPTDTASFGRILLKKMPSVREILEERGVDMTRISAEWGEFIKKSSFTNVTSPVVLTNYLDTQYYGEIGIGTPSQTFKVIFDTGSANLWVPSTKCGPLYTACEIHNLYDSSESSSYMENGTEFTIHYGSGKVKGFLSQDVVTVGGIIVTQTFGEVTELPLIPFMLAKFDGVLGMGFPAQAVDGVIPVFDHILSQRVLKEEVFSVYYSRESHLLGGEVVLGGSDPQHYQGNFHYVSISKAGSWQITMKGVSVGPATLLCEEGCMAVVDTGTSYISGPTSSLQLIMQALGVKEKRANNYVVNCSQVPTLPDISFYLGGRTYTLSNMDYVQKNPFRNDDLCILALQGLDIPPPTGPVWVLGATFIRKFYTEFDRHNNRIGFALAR
Nature of the assay: Concentration required to inhibit 50% activity of plasma renin was determined at pH 7.4; Inactive. In kind it is functional, cell-free.

The target in assay [3] is T1, Renin. As to the kind of experiment: Concentration required to inhibit 50% activity of renin was determined. The class given is functional. A digest of the protocol: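 Purified plasma renin, assayed at pH 7.4; IC50 reported.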

As a reminder, the IC50 is the concentration at which inhibition is half-maximal. A lower IC50 goes with higher potency. On to `CC(C)CC(NC(=O)[C@H](Cc1ccccc1)C[C@H](O)[C@H](Cc1ccccc1)NC(=O)OC(C)(C)C)C(=O)NCCc1ccccc1` (stereo partly specified), for which the IC50 in assay [1] was determined as 12 nM.
For the molecule `CC(C)(C)OC(=O)N[C@@H](Cc1ccccc1)[C@@H](O)C[C@@H](Cc1ccccc1)C(=O)NCc1ccccc1`, half-maximal inhibition in assay [1] (IC50) was put at 111 nM. The MIC in the assay on H9 was > 50 µM.
As to `CC(C)CC(NC(=O)[C@H](Cc1ccccc1)C[C@H](O)[C@H](Cc1ccccc1)NC(=O)OC(C)(C)C)C(=O)NCc1ccccc1` (stereo partly specified), the midpoint of inhibition in assay [1], the IC50, lay at 1.4 nM. Further, the MIC against H9 came to 3 µM (≈ 1.85 µg/mL).
`CCC(C)C(NC(=O)[C@H](Cc1ccccc1)C[C@H](O)[C@H](Cc1ccccc1)NC(=O)OC(C)(C)C)C(=O)NCc1ccccc1` (stereo partly specified) returned an IC50 in assay [1] of 0.71 nM. This molecule also returned an MIC in the assay with H9 of 1.5 µM (≈ 0.924 µg/mL).
In turn, `CCC(C)C(NC(=O)[C@H](Cc1ccccc1)C[C@H](O)[C@H](Cc1ccccc1)NC(=O)OC(C)(C)C)C(=O)NCC(O)CO` (stereo partly specified) yielded an IC50 in assay [1] of 0.15 nM. This molecule also registered an MIC with H9 of 1.5 µM (≈ 0.9 µg/mL).
As for `CC(C)C[C@H](NC(=O)[C@H](Cc1ccccc1)C[C@H](O)[C@H](Cc1ccccc1)NC(=O)OC(C)(C)C)C(=O)N[C@@H](Cc1ccccc1)C(N)=O`, the IC50 is 0.6 nM in assay [1] and > 10000 nM at Renin [2]. Moreover, the MIC in the assay on H9 came to 6 µM (≈ 4.04 µg/mL).
In the case of `CC[C@H](C)[C@H](NC(=O)[C@H](Cc1ccccc1)C[C@H](O)[C@H](Cc1ccccc1)NC(=O)OC(C)(C)C)C(=O)NCc1nc2ccccc2[nH]1`, half-maximal inhibition in assay [1] (IC50) required 0.07 nM. In addition, the MIC with H9 came out at 0.2 µM (≈ 0.131 µg/mL).
With `CC[C@H](C)[C@H](NC(=O)[C@H](C/C=C/c1ccccc1)C[C@H](O)[C@H](Cc1ccccc1)NC(=O)OC(C)(C)C)C(=O)NCc1nc2ccccc2[nH]1`, it took 0.03 nM to reach half-maximal inhibition in assay [1] (IC50). For the same molecule, the MIC in the assay on H9 amounted to 0.012 µM (≈ 0.00818 µg/mL).
With `CC(C)C[C@H](NC(=O)[C@H](Cc1ccccc1)C[C@H](O)[C@H](Cc1ccccc1)NC(=O)[C@H](Cc1ccccc1)NC(=O)OC(C)(C)C)C(=O)N[C@@H](Cc1ccccc1)C(N)=O`, it took 20 nM to reach half-maximal inhibition in assay [1] (IC50).
Molecule `CC(C)C[C@H](NC(=O)[C@H](Cc1ccccc1)C[C@H](O)[C@H](Cc1ccccc1)NC(=O)CC(C)(C)C)C(=O)N[C@@H](Cc1ccccc1)C(N)=O` came in with an IC50 in assay [1] of 6 nM.
Molecule `CC(C)CC(NC(=O)[C@H](Cc1ccccc1)C[C@H](O)[C@H](Cc1ccccc1)NC(=O)OC(C)(C)C)C(N)=O` (stereo partly specified) came in with an IC50 in assay [1] of 12 nM. In the assay on H9, the MIC worked out at 6 µM (≈ 3.15 µg/mL).
Take `CC(C)CCNC(=O)[C@H](Cc1ccccc1)C[C@H](O)[C@H](Cc1ccccc1)NC(=O)OC(C)(C)C`: the IC50 in assay [1] is 470 nM.
`CC(C)C[C@H](NC(=O)[C@H](C/C=C/c1ccccc1)C[C@H](O)[C@H](Cc1ccccc1)NC(=O)OC(C)(C)C)C(=O)N[C@@H](Cc1ccccc1)C(N)=O` gave an IC50 in assay [1] of 0.15 nM. This molecule yielded an MIC with H9 of 6 µM (≈ 4.19 µg/mL).
Take `CC(C)C[C@H](NC(=O)[C@H](Cc1ccccc1)C[C@H](O)[C@H](Cc1ccccc1)NC(=O)[C@H](Cc1ccccc1)NC(=O)[C@H](Cc1ccccc1)NC(=O)OC(C)(C)C)C(=O)N[C@@H](Cc1ccccc1)C(N)=O` (HELM PEPTIDE1{[CC(C)(C)OC(=O)[*:2]].F.F.[O=C([C@H](Cc1ccccc1)C[C@H](O)[C@H](Cc1ccccc1)N[*:1])[*:2]].L.F.[am]}$$$$V2.0): the IC50 at Renin [3] came to 73 nM; in assay [1] it was 1 nM. In the assay with H9, this molecule returned an MIC of 50 µM (≈ 48.4 µg/mL).
